Test results published in ChEMBL document CHEMBL4017526, “Nanomolar Inhibitors of Glycogen Phosphorylase Based on β-d-Glucosaminyl Heterocycles: A Combined Synthetic, Enzyme Kinetic, and Protein Crystallography Study” (J Med Chem, 2017).
Calls of active or inactive are those of the source. No cut-off for these calls is given here.

Legend:
[1] = target: T1, Glycogen phosphorylase, muscle form (Oryctolagus cuniculus, UniProt P00489); assay: Inhibition of rabbit muscle glycogen phosphorylase
T1 sequence (P00489 whole entry): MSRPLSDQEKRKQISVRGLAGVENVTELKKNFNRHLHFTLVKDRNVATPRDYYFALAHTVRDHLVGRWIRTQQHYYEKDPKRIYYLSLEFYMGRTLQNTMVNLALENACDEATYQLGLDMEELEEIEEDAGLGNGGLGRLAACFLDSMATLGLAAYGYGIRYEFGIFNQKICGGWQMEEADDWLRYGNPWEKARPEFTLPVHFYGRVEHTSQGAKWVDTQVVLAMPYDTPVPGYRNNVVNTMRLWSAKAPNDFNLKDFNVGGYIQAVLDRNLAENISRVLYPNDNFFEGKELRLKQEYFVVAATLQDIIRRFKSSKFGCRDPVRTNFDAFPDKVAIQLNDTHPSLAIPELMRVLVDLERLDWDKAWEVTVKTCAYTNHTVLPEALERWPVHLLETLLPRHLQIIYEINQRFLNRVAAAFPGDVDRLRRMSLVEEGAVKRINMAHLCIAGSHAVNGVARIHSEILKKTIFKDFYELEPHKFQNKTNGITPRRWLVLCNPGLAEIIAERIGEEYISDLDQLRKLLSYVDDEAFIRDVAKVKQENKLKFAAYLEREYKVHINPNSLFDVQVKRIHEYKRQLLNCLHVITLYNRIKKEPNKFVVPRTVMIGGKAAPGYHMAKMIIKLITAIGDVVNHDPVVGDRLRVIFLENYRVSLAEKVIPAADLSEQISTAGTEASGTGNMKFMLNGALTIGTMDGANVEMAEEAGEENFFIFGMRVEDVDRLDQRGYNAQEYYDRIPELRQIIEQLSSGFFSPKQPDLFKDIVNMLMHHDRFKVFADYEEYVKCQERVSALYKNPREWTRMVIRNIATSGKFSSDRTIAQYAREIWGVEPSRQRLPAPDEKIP

[2] = target: T1, Glycogen phosphorylase, muscle form
[3] = target: T2, Glycogen phosphorylase, muscle form (Oryctolagus cuniculus) (UniProt P00489); assay: Competitive inhibition of rabbit muscle glycogen phosphorylase-b at 625 uM in presence of varying levels of glucose-1-phosphate and constant concentration of glycogen and AMP preincubated for 15 mins with AMP and glycogen followed by glucose-1-phosphate addition by Lineweaver-Burk plot method
T2 sequence (whole entry): T1 sequence (P00489 whole entry)

[4] = target: T3, Glycogen phosphorylase, liver form (Homo sapiens, UniProt P06737); assay: Competitive inhibition of 6xHis-tagged human liver glycogen phosphorylase-a expressed in Escherichia coli BL21 Gold (DE3) assessed as release of inorganic phosphate using varying levels of glucose-1-phosphate and constant concentration of AMP and glycogen preincubated for 15 mins with AMP and glycogen followed by glucose-1-phosphate addition by Lineweaver-Burk plot method
T3 sequence (P06737 whole entry): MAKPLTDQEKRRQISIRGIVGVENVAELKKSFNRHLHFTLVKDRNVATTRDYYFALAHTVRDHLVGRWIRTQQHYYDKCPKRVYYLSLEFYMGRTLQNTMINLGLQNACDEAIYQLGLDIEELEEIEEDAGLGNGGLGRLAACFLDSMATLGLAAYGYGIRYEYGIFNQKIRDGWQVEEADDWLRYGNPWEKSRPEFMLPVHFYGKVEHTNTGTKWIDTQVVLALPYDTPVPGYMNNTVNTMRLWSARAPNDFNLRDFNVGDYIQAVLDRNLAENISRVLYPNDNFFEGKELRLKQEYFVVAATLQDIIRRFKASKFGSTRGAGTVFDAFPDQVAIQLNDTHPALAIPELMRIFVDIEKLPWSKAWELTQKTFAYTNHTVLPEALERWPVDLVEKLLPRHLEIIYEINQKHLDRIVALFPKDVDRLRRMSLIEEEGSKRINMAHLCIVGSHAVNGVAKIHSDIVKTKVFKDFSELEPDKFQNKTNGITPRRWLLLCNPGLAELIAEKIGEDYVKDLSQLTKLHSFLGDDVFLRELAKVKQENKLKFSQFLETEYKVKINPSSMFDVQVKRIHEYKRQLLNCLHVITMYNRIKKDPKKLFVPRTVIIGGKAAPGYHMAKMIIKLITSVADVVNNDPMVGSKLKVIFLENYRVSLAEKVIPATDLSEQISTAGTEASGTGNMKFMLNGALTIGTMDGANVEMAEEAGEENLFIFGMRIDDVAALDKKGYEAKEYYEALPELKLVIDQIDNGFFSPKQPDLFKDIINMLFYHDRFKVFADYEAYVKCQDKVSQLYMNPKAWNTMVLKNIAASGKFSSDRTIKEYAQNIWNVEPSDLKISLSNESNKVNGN

[5] = target: T1, Glycogen phosphorylase, muscle form; assay: Competitive inhibition of rabbit muscle glycogen phosphorylase-b in presence of varying levels of glucose-1-phosphate and constant concentration of glycogen and AMP preincubated for 15 mins with AMP and glycogen followed by glucose-1-phosphate addition by Lineweaver-Burk plot method
Method in brief: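 Rabbit skeletal muscle GPb, 3 μg/mL, at 30 °C in the glycogen-synthesis direction. Buffer: 30 mM imidazole/HCl pH 6.8, 60 mM KCl, 0.6 mM EDTA, 0.6 mM DTT, 0.2% glycogen, 1 mM AMP. Glc-1-P at 2, 3, 4, 6 or 10 mM, added after 15 min enzyme–glycogen preincubation. Pi read at 850 nm by molybdate method from 1–4 min samples. Ki from 1/v vs [inhibitor]; three independent experiments, mean ± SD.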

[6] = target: T1, Glycogen phosphorylase, muscle form; assay: Competitive inhibition of rabbit muscle glycogen phosphorylase-a in presence of varying levels of glucose-1-phosphate and constant concentration of glycogen and AMP preincubated for 15 mins with AMP and glycogen followed by glucose-1-phosphate addition by Lineweaver-Burk plot method
Method in brief: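 Rabbit muscle GPa at 3 μg/mL, 30 °C, synthesis direction. Medium: 30 mM imidazole/HCl pH 6.8, 60 mM KCl, 0.6 mM EDTA, 0.6 mM DTT, 0.2% glycogen. Enzyme–glycogen preincubated 15 min before Glc-1-P start. Samples at 1, 2, 3, 4 min quenched in SDS; phosphate measured at 850 nm. Ki derived from 1/v vs inhibitor concentration; three independent runs, mean ± SD.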

[7] = target: T3, Glycogen phosphorylase, liver form; assay: Competitive inhibition of human liver glycogen phosphorylase-a assessed as release of inorganic phosphate using varying levels of glucose-1-phosphate and constant concentration of AMP and glycogen preincubated for 15 mins with AMP and glycogen followed by glucose-1-phosphate addition

Row | Compound | Ki [4] | Ki [5] | Ki [6] | other results
1 | O[C@@H]1[C@@H](O)[C@H](c2nc(-c3ccc4ccccc4c3)n[nH]2)OC[C@H]1O |  |  |  | Ki [1]: 491 µM
2 | O=c1[nH]c(=O)n([C@@H]2O[C@H](CO)[C@@H](O)[C@@H](CO)[C@H]2O)cc1F |  |  |  | Ki [2]: 27.1 µM
3 | N[C@@H]1[C@@H](O)[C@H](O)[C@@H](CO)O[C@H]1n1cc(-c2ccccc2)nn1 |  |  |  | inhibition [3]: inactive
4 | N[C@@H]1[C@@H](O)[C@H](O)[C@@H](CO)O[C@H]1c1nc(-c2ccc3ccccc3c2)c[nH]1 | 0.143 µM | 0.191 µM | 0.125 µM | 
5 | O[C@@H]1[C@@H](O)[C@H](c2nc(-c3ccccc3)c[nH]2)OC[C@H]1O |  |  |  | Ki [1]: 800 µM
6 | N[C@@H]1[C@@H](O)[C@H](O)[C@@H](CO)O[C@H]1c1nc(-c2ccccc2)c[nH]1 | 2.73 µM | 2.67 µM | 3.11 µM | 
7 | N[C@@H]1[C@@H](O)[C@H](O)[C@@H](CO)O[C@H]1c1nc2ccccc2[nH]1 |  | 107 µM |  | 
8 | N[C@@H]1[C@@H](O)[C@H](O)[C@@H](CO)O[C@H]1n1cc(-c2ccc3ccccc3c2)nn1 |  | 354 µM |  | 
9 | O[C@@H]1[C@@H](O)[C@H](c2nc(-c3ccc4ccccc4c3)c[nH]2)OC[C@H]1O |  |  |  | Ki [1]: 100 µM
10 | N[C@@H]1[C@@H](O)[C@H](O)[C@@H](CO)O[C@H]1c1nc(-c2ccc3ccccc3c2)n[nH]1 | 7.6 µM | 4.8 µM | 5.3 µM | 
11 | OC[C@H]1O[C@@H](c2nnc(-c3ccccc3)[nH]2)[C@H](O)[C@@H](O)[C@@H]1O |  |  |  | Ki [7]: 1.35 µM
12 | N[C@@H]1[C@@H](O)[C@H](O)[C@@H](CO)O[C@H]1c1nc(-c2ccccc2)n[nH]1 | 30.8 µM | 35.2 µM | 30.2 µM | 
13 | O=c1[nH]c(=O)n([C@@H]2O[C@H](CO)[C@@H](O)[C@H](O)[C@H]2O)cc1F |  |  |  | Ki [2]: 5.5 to 7.9 µM
